Reference: ChEMBL document CHEMBL1177650, “Synthesis, structural elucidation and in vitro antiparasitic activity against Trypanosoma cruzi and Leishmania chagasi parasites of novel tetrahydro-1-benzazepine derivatives” (Bioorg Med Chem, 2010)

Experiments:
[1] = Cytotoxicity against african green monkey Vero cells after 72 hrs by MTT assay; assay type: cell-based; conditions: chlorocebus sabaeus
How it was run: (§1)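 Vero or transformed THP-1 cells incubated with compound (0.3–300 μM) 72 h at 37 °C, 5% CO2; untreated controls. MTT read-out, formazan OD at 580 nm; % cytotoxicity = 100 × (OD control − OD treated)/OD control. CC50/CC90 by sigmoidal regression; triplicates, repeated twice. DMSO stocks 100× concentrated, diluted in medium.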

Trypanosoma cruzi [2] = assay: Antitrypanosomal activity against Trypanosoma cruzi 320I01 epimastigotes after 72 hrs by haemocytometry; assay type: functional, organism-based; conditions: 320I01, 72 h
How it was run: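 Late-phase T. cruzi epimastigotes cultured in LIT medium with hiFCS at 28 °C; threefold serial dilutions (0.3–100 μM) for 72 h at 28 °C, untreated controls. Parasites counted in a haemocytometer; IC50/IC90 by sigmoidal regression; each concentration in triplicate, two experiments.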

[3] = Selectivity index, CC50 for african green monkey Vero cells to IC50 for Trypanosoma cruzi 320I01 epimastigote; assay type: functional
How it was run: (§2)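 Selectivity index computed as CC50 in Vero cells divided by IC50 against the T. cruzi stage named in the line.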

Trypanosoma cruzi [4] = assay: Antitrypanosomal activity against Trypanosoma cruzi 320I01 amastigotes infected in african green monkey Vero cells after 5 days by Giemsa staining; assay type: functional, organism-based; conditions: 320I01, Vero, 120 h
How it was run: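 Vero cells (RPMI, 5% hiSBF, 37 °C, 5% CO2) infected 24 h with tissue-derived T. cruzi trypomastigotes at parasite:cell 10:1. Compound dilutions (top 100 μM) applied 5 days at 37 °C, 5% CO2, medium changed once at day 3. Infected cells scored per 300 cells on methanol-fixed Giemsa preparations; IC50/IC90 by sigmoidal regression; triplicates, two experiments.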

[5] = Selectivity index, CC50 for african green monkey Vero cells to IC50 for Trypanosoma cruzi 320I01 amastigotes; assay type: functional; how it was run: as §2
Leishmania chagasi [6] = assay: Antileishmanial activity against Leishmania chagasi MHOM/BR/74/PP75 promastigotes after 72 hrs by haemocytometry; assay type: functional, organism-based; conditions: MHOM/BR/74/PP75, 72 h
How it was run: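 Late-phase L. chagasi promastigotes, grown at 28 °C in RPMI 1640 with hemin, HEPES and 10% hiSBF, exposed to threefold serial dilutions (0.3–100 μM) for 72 h at 28 °C; untreated controls. Growth inhibition from haemocytometer counts; IC50/IC90 by sigmoidal regression; triplicates, repeated twice.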

[7] = Cytotoxicity against human THP1 cells after 72 hrs by MTT assay; assay type: cell-based; conditions: THP-1 cells; how it was run: as §1
[8] = Selectivity index, CC50 for human THP1 cells to IC50 for Leishmania chagasi MHOM/BR/74/PP75 promastigotes; assay type: functional, THP-1
How it was run: (§3)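 Selectivity index computed as CC50 in THP-1 cells divided by IC50 against the L. chagasi stage named in the line.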

Leishmania chagasi [9] = assay: Antileishmanial activity against Leishmania chagasi MHOM/BR/74/PP75 amastigotes infected in human THP1 cells after 5 days by Giemsa staining; assay type: functional, organism-based; conditions: MHOM/BR/74/PP75, THP-1, 120 h
How it was run: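 THP-1 cells (RPMI, 5% hiSBF, 37 °C, 5% CO2) transformed, then infected 24 h with late-phase L. chagasi promastigotes at parasite:cell 10:1. Treated with compound dilutions (top 100 μM) 5 days at 37 °C, 5% CO2, medium changed once after 3 days. Infected cells counted per 300 cells on methanol-fixed Giemsa slides; IC50/IC90 by sigmoidal regression; triplicates, repeated twice.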

[10] = Selectivity index, CC50 for human THP1 cells to IC50 for Leishmania chagasi MHOM/BR/74/PP75 amastigotes; assay type: functional, THP-1; how it was run: as §3

SMILES | IC50 (Trypanosoma cruzi [2]) | IC90 (Trypanosoma cruzi [2]) | IC50 (Trypanosoma cruzi [4]) | IC90 (Trypanosoma cruzi [4]) | IC50 (Leishmania chagasi [6]) | IC90 (Leishmania chagasi [6]) | IC50 (Leishmania chagasi [9]) | IC90 (Leishmania chagasi [9]) | CC50 at 72 h [1] | CC90 at 72 h [1] | Selectivity Index [3] | Selectivity Index [5] | CC50 at 72 h [7] | CC90 at 72 h [7] | Selectivity Index [8] | Selectivity Index [10]
Cc1cccc([C@@H]2C[C@@H]3Cc4ccccc4N2O3)c1 (relative stereo) | 76.7 µM | > 100 µM | > 100 µM | > 100 µM | 52 µM | > 100 µM | > 100 µM | > 100 µM | > 300 µM | > 300 µM | >4 | >3 | > 300 µM | > 300 µM | >5 | >3
c1ccc([C@@H]2C[C@@H]3Cc4ccccc4N2O3)cc1 (relative stereo) | > 100 µM | > 100 µM | > 100 µM | > 100 µM | > 100 µM | > 100 µM | > 100 µM | > 100 µM | > 300 µM | > 300 µM | >3 | >3 | > 300 µM | > 300 µM | >3 | >3
Clc1ccc([C@@H]2C[C@@H]3Cc4ccccc4N2O3)cc1 (relative stereo) | 34.2 µM | 89.4 µM | 45.4 µM | 66.8 µM | 38.3 µM | 67.5 µM | > 100 µM | > 100 µM | > 300 µM | > 300 µM | >8 | >6 | > 300 µM | > 300 µM | >7 | >3
Clc1cccc([C@@H]2C[C@@H]3Cc4ccccc4N2O3)c1 (relative stereo) | 45.8 µM | > 100 µM | > 100 µM | > 100 µM | 49.1 µM | 70.7 µM | > 100 µM | > 100 µM | > 300 µM | > 300 µM | >6 | >3 | 134 µM | > 300 µM | 2.73 | >1
Fc1ccc([C@@H]2C[C@@H]3Cc4ccccc4N2O3)cc1 (relative stereo) | > 100 µM | > 100 µM | > 100 µM | > 100 µM | > 100 µM | > 100 µM | > 100 µM | > 100 µM | > 300 µM | > 300 µM | >3 | >3 | 183 µM | > 300 µM | >1 | >1
COc1cccc([C@@H]2C[C@@H]3Cc4ccccc4N2O3)c1 (relative stereo) | > 100 µM | > 100 µM | > 100 µM | > 100 µM | 54.7 µM | > 100 µM | > 100 µM | > 100 µM | > 300 µM | > 300 µM | >3 | >3 | > 300 µM | > 300 µM | >5 | >3

These reach a lower IC50 (Trypanosoma cruzi [2]). Values come first.

IC50 (Trypanosoma cruzi [2]) | IC90 (Trypanosoma cruzi [2]) | IC50 (Trypanosoma cruzi [4]) | IC90 (Trypanosoma cruzi [4]) | IC50 (Leishmania chagasi [6]) | IC90 (Leishmania chagasi [6]) | IC50 (Leishmania chagasi [9]) | IC90 (Leishmania chagasi [9]) | SMILES | CC50 at 72 h [1] | CC90 at 72 h [1] | Selectivity Index [3] | Selectivity Index [5] | CC50 at 72 h [7] | CC90 at 72 h [7] | Selectivity Index [8] | Selectivity Index [10]
26.9 µM | > 100 µM | > 100 µM | > 100 µM | 15.7 µM | 34.7 µM | > 100 µM | > 100 µM | FC(F)(F)Oc1ccc2c(c1)C[C@H]1C[C@@H](c3ccccc3)N2O1 (relative stereo) | > 300 µM | > 300 µM | >11 | >3 | > 300 µM | > 300 µM | >19 | >3
23.4 µM | > 100 µM | 56.4 µM | 43.6 µM | 25.5 µM | 54.9 µM | > 100 µM | > 100 µM | Brc1ccc2c(c1)C[C@H]1C[C@@H](c3ccccc3)N2O1 (relative stereo) | > 300 µM | > 300 µM | >12 | >5 | > 300 µM | > 300 µM | >11 | >3
9 µM | 35.3 µM | > 100 µM | > 100 µM | 40.1 µM | 55.4 µM | > 100 µM | > 100 µM | Clc1ccc2c(c1)C[C@H]1C[C@@H](c3ccccc3)N2O1 (relative stereo) | > 300 µM | > 300 µM | >33 | >3 | > 300 µM | > 300 µM | >7 | >3
7.68 µM | 54.1 µM | > 100 µM | > 100 µM | 47.6 µM | > 100 µM | > 100 µM | > 100 µM | Fc1ccc2c(c1)C[C@H]1C[C@@H](c3ccccc3)N2O1 (relative stereo) | > 300 µM | > 300 µM | >39 | >3 | > 300 µM | > 300 µM | >6 | >3
